Assay results: ChEMBL document CHEMBL4513216, “Probing the Open Global Health Chemical Diversity Library for Multistage-Active Starting Points for Next-Generation Antimalarials” (ACS Infect Dis, 2020)

Experiment: Toxicity liver stage against HepG2, at 10uM
Type: cell-based
Design: test concentration 10 uM, cell line HepG2-A16-CD81EGFP
Conditions: human, HepG2-A16-CD81EGFP cells; read-out: INHIBITION
How it was run: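 Uninfected HepG2-A16-CD81EGFP cells, 3 × 10^3 per well, 1536-well, plated on prespotted compound at 10 μM final, parasite-free screening media added to match infected plates; puromycin 10 μM positive, DMSO 0.5% negative; run in parallel with 48 h PbLuc assay at 37 °C, 5% CO2; viability by CellTiter-Glo luminescence, normalized to controls.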

Compared with O=C(NC[C@H]1OC[C@@H](NCc2ccccc2)[C@@H]1O)Nc1ccccc1, O=C1N[C@@H]2CCN(C(=O)c3ccccc3)[C@@H]2C(=O)N1Cc1ccccc1 is lower in cytotoxicity at 10 µM: 1.97% for the first, -1.84% for the second.

Compared with O=C1CO[C@H]2CN(S(=O)(=O)c3ccccc3)C[C@H]2N1c1ccccc1, CS(=O)(=O)N1CCCC(n2nnn(-c3ccccc3)c2=O)C1 (stereo not given) is lower in cytotoxicity at 10 µM: -2.6% for the first, -6.17% for the second.

Going from O=C1N[C@@H]2CCN(C(=O)C3CC3)[C@@H]2C(=O)N1c1ccc(F)cc1 to CCCC(=O)N1CCCC(C(=O)c2cnn(-c3ccc(F)cc3)c2N)C1 (stereo not given), the cytotoxicity at 10 µM rises from -1.8% to 4.67%.

Compared with COc1ccc(Nc2nc(N)c(C(C)=O)s2)cc1Cl, COCc1c(Cl)cccc1NC(=O)NCc1cccc(N(C)C)n1 is lower in cytotoxicity at 10 µM: 0.833% for the first, 0.217% for the second.

First: CNC(=O)c1cnc2c(C)csc2c1
Second: CC(=O)c1ccc(CNC(=O)c2c(C)cc(C)cc2C)nc1C
The cytotoxicity at 10 µM of the first is lower: -22.3% for the first, 9.31% for the second.

Compared with COCCNC(=O)c1nc(NS(=O)(=O)c2ccccc2)sc1C, COc1c(C(=O)NC(C)Cc2ccccc2Cl)c(C)nn1C (stereo not given) is lower in cytotoxicity at 10 µM: 9.18% for the first, -0.686% for the second.

First: Cc1nc(C(=O)N2CCN(S(C)(=O)=O)CC2)c(-c2cccc(F)c2)s1
Second: CS(=O)(=O)N1CCO[C@@H]2CN(C(=O)c3ccnnc3)C[C@@H]2C1
The cytotoxicity at 10 µM of the first is lower: 1.37% for the first, 5.97% for the second.

First: Cc1cc(NC(=O)Cn2cnc(-c3cccs3)cc2=O)sn1
Second: CC(C)C(NC(=O)NCc1cccnc1N(C)C)c1cccs1 (stereo not given)
The cytotoxicity at 10 µM of the first is higher: 0.0962% for the first, -1.86% for the second.

Compared with O=C1CCC2(CCN(Cc3ccsc3)CC2)N1Cc1ccccc1, CN(C)Cc1ccnc(C2CN(CCc3ccccc3)CCO2)n1 (stereo not given) is lower in cytotoxicity at 10 µM: 0.552% for the first, -16.5% for the second.

Going from O=C([C@H]1CCCO1)N1CCC2(CC1)C(=O)N(CC1CC1)c1ccccc12 to O=C(CCN1CCSCC1c1ccccc1)N1CCOCC1 (stereo not given), the cytotoxicity at 10 µM falls from 8.5% to -12.5%.

Compared with O=C(NCCSCc1ccco1)c1ccc(N2CCOCC2)cc1, Cc1nn(C)c(C)c1C(=O)N1CCOCC1CC(=O)c1ccco1 (stereo not given) is lower in cytotoxicity at 10 µM: -0.971% for the first, -11.4% for the second.

First: CC1CCN(S(=O)(=O)c2cccn(CC(=O)N3CCOCC3)c2=O)CC1
Second: N#Cc1c(N2CCCN(C3CCOCC3)CC2)nc2ccccn12
The cytotoxicity at 10 µM of the first is lower: 2.11% for the first, 14.7% for the second.

Going from O=C(CCCC(=O)NCc1cccc(Br)c1)NCCN1CCCC1 to O=C(O)CCCC(=O)NCC1(O)CCN(c2ccnc3cccnc23)C1 (stereo not given), the cytotoxicity at 10 µM rises from -7.47% to 5.09%.

First: Cc1cccc2c1ccn2CCC(=O)O
Second: Cc1ccc(C(C)(O)CNC(=O)CCn2ccnc2C(C)C)o1 (stereo not given)
The cytotoxicity at 10 µM of the first is lower: 7.47% for the first, 8.53% for the second.

Going from Cc1noc(C)c1C(=O)N[C@@H]1CCC[C@@H](Oc2ccccc2)[C@@H]1O to C[C@]1(O)CN(Cc2cccc(C(=O)O)c2)CC[C@@H]1Oc1cccc(F)c1, the cytotoxicity at 10 µM falls from 4.72% to -5.64%.

Going from O=C(c1cccnc1)N1CCc2[nH]nc(Nc3ccccc3)c2C1 to CC(C)C(=O)N1CCC2(COCc3cnc(-c4cccnc4)nc32)C1 (stereo not given), the cytotoxicity at 10 µM falls from 6.83% to -102%.

Going from COCCNC(=O)C1(CCCc2cccnc2)CCCN1C (stereo not given) to Cc1ccc(CNC(=O)N2CCCCC2CCNS(C)(=O)=O)cc1 (stereo not given), the cytotoxicity at 10 µM falls from 20.1% to -0.524%.

Compared with CN(C)c1nccnc1C1CCN(C2CCCCC2O)CC1 (stereo not given), O=C(c1ccc2c(c1)OCCCO2)N1CCCCC1C1OCCO1 (stereo not given) is lower in cytotoxicity at 10 µM: 8.12% for the first, -0.158% for the second.

Compared with O=C1CCC[C@]2(CN(S(=O)(=O)N3CCCCC3)C[C@H]2c2cccnc2)N1, CC(C)NC(=O)C1CN(C(=O)Nc2ccccc2)CC12CCOCC2 (stereo not given) is higher in cytotoxicity at 10 µM: -0.217% for the first, 4.58% for the second.

Compared with CCCn1cc(C(=O)N2CCCC(Cc3nccs3)C2)cn1 (stereo not given), Cc1cnn(CC2CCCN2C(=O)CCc2c(C)noc2C)c1 (stereo not given) is higher in cytotoxicity at 10 µM: -11.4% for the first, -5.81% for the second.

First: CC(C)n1cc(C(=O)N2Cc3ccccc3OC3(CCOCC3)C2)cn1
Second: Cn1cc(-c2ncc3c(c2C(=O)O)CCN(CC2CCOC2)C3)cn1 (stereo not given)
The cytotoxicity at 10 µM of the first is higher: 6.61% for the first, -94.6% for the second.

Going from O=C(NC1CC1)C1CCc2nnc(-c3cccc(C(F)(F)F)c3)n21 (stereo not given) to COc1cccc2c1N(Cc1noc(C3CC3)n1)CCC2, the cytotoxicity at 10 µM falls from 8.6% to -5.59%.

Going from CN(C)C(=O)c1nc(-c2ccc(S(C)(=O)=O)cc2)c2ccccn12 to O=C(CNC(=O)C1CCCC1)NCC(O)c1ccc2ccccc2c1 (stereo not given), the cytotoxicity at 10 µM falls from 8.77% to 0.587%.

First: CC(C)CN(CC(=O)O)C(=O)c1ccc(F)cc1
Second: COc1ccc(C(C#N)NC(=O)Cc2ccc(F)c(F)c2)c(OC)c1 (stereo not given)
The cytotoxicity at 10 µM of the first is lower: -2.83% for the first, 21.6% for the second.

Going from CC(NCc1nnc2n1CCCC2)c1nc(-c2cccs2)no1 (stereo not given) to CCCc1n[nH]c(C2CN(C(=O)Cc3ccc(C)nc3)CCO2)n1 (stereo not given), the cytotoxicity at 10 µM rises from -39.5% to 6.73%.

Compared with Cc1ccc2c(c1)C(NCc1ccccn1)CC2 (stereo not given), CN(CCn1cnnc1)C(=O)c1ccnc(OC2CCC2)c1 is lower in cytotoxicity at 10 µM: 5.47% for the first, 5.1% for the second.

Compared with CCN1CCCN(c2ccc(-n3ccc(C)n3)nn2)CC1, O=c1cc(CN2CCC(CCc3ccc(O)cc3)CC2)[nH]c(=O)[nH]1 is lower in cytotoxicity at 10 µM: -0.553% for the first, -0.885% for the second.

Molecule COc1cc(-c2cc(N)ncn2)cc(OC)c1OC has a cytotoxicity at 10 µM of -5.11%.
